Published values gathered from unrelated publications.
KIT V559D: Mast/stem cell growth factor receptor Kit (KIT, Homo sapiens, UniProt P10721, V559D)
KIT A829P: Mast/stem cell growth factor receptor Kit (KIT, Homo sapiens, UniProt P10721, A829P)
KIT: Mast/stem cell growth factor receptor Kit (KIT, Homo sapiens, UniProt P10721)
KIT V559D/V654A: Mast/stem cell growth factor receptor Kit (KIT, Homo sapiens, UniProt P10721, V559D/V654A)
KIT D816H: Mast/stem cell growth factor receptor Kit (KIT, Homo sapiens, UniProt P10721, D816H)
KIT L576P: Mast/stem cell growth factor receptor Kit (KIT, Homo sapiens, UniProt P10721, L576P)
KIT T670I/V559D: Mast/stem cell growth factor receptor Kit (KIT, Homo sapiens, UniProt P10721, T670I/V559D)
KIT D816V: Mast/stem cell growth factor receptor Kit (KIT, Homo sapiens, UniProt P10721, D816V)

COc1cnc(Nc2cccc(S(N)(=O)=O)c2)nc1N1CCN(c2ccccc2)C(=O)C1 gave a remaining binding of 98% (KIT V559D; binding; competition with immobilised ligand; 1 µM).
With CN(C)c1nccc(-c2cnc3ncccn23)n1 the remaining binding was 54% (KIT A829P; binding; 1 µM).
The remaining binding of COc1ccc2c(c1)O[C@H](c1ccc(OC)c(OC)c1)C[C@@H]2NC(=O)C1(c2ccc3c(c2)OC(F)(F)O3)CC1 is reported as 100% (KIT; cell-free assay; competition with immobilised ligand; 1 µM).
O=C(c1ccc(Nc2nccc(-c3cc4ccccc4s3)n2)cc1)N1CCC(N2CCCC2)CC1 gave a remaining binding of 63% (KIT V559D/V654A; binding; competition with immobilised ligand; 1 µM).
With CN(c1nccc(-c2cnn3ncccc23)n1)C1CC1 the remaining binding was 83% (KIT D816H; binding; 1 µM).
C[C@@H](c1cccc(C#N)c1)n1cc(Cl)cc(C(N)=O)c1=N has a remaining binding of 93% (KIT V559D; cell-free assay; competition with immobilised ligand; 1 µM).
For c1cncc(-c2cccc(Nc3nccc(NC4CCCCC4)n3)c2)c1, the remaining binding was 1.2% (KIT V559D; binding; competition with immobilised ligand; 10 µM).
CNC(=O)[C@@H]1CC[C@@H](n2c(-c3ccc4cnccc4c3)nc3ccc(C(=O)NCc4cccc(C(N)=O)c4)cc32)C1 has a remaining binding of 100% (KIT D816H; binding; competition with immobilised ligand; 1 µM).
For C[C@H]1CCN(c2nccc(-c3cnn4ncccc34)n2)C1, the remaining binding was 67% (KIT L576P; binding; 1 µM).
For O=C(NCCCN1CCOCC1)c1ccc(Nc2ncc(Cl)c(-c3ccc(Cl)s3)n2)cc1, the remaining binding was 31% (Mast/stem cell growth factor receptor Kit, autoinhibited (KIT, Homo sapiens, UniProt P10721); binding; competition with immobilised ligand; 1 µM).
The remaining binding of CN(CCCC(F)(F)F)c1nccc(-c2cnn3ncccc23)n1 is reported as 100% (KIT T670I/V559D; binding; 1 µM).
CCS(=O)(=O)c1cc2cc(C[C@](O)(CC(C)(C)c3ccc(F)cc3C(N)=O)C(F)(F)F)[nH]c2cn1 gave a remaining binding of 83% (KIT L576P; cell-free assay; competition with immobilised ligand; 1 µM).
With C=CC(=O)N1CCC(C(=O)NCC(=O)N2CCN(c3nc(-c4cnc(N)nc4C(F)F)nc(N4CCOCC4)n3)CC2)CC1 the remaining binding was 78% (KIT V559D; binding; competition with immobilised ligand; 1 µM).
O=C(Nc1c[nH]nc1C(=O)NC1CCNCC1)c1cc(F)cc(F)c1 has a remaining binding of 100% (KIT V559D/V654A; binding; competition with immobilised ligand; 1 µM).
For F[C@@H]1CCN(c2nccc(-c3cnn4ncccc34)n2)C1, the remaining binding was 74% (KIT V559D/V654A; binding; 1 µM).
For Cc1cnc(Nc2ccc(C(=O)N3CCC(N4CCCC4)CC3)cc2)nc1-c1cc2ccccc2s1, the remaining binding was 4.5% (KIT; binding; competition with immobilised ligand; 1 µM).
C[C@@H](c1ccc(-n2cnc3c(N)ncnc32)cc1)N1CCc2nn(C)c(Cc3ccccc3)c2C1=O has a remaining binding of 38% (KIT; binding; competition with immobilised ligand; 0.1 µM).
For COc1cnc(Nc2cccc(S(N)(=O)=O)c2)nc1N1CCN(c2ccccc2)CC1, the remaining binding was 97% (KIT T670I/V559D; binding; competition with immobilised ligand; 1 µM).
The remaining binding of COc1ccc2c(O[C@@H]3C[C@H]4C(=O)N[C@]5(C(=O)O)CC5/C=C\CCCCC[C@H](NC(=O)OC5CCCC5)C(=O)N4C3)cc(-c3csc(NC(=O)C(C)C)n3)nc2c1C (some centres unmarked) is reported as 100% (KIT; cell-free assay; competition with immobilised ligand; 1 µM).
With O=C(c1ccc(Nc2ncc(Cl)c(-c3cc4ccccc4s3)n2)cc1)N1CCC(N2CCCC2)CC1 the remaining binding was 22% (KIT D816H; binding; competition with immobilised ligand; 1 µM).
CC(=O)N1CCC(c2ccc(C(=O)NC(=N)N)cc2C(F)(F)F)CC1 gave a remaining binding of 100% (KIT A829P; cell-free assay; competition with immobilised ligand; 1 µM).
O=C(c1ccc(Nc2ncc(Cl)c(-c3ccc(Cl)s3)n2)cc1)N1CCC(N2CCCC2)CC1 gave a remaining binding of 0.05% (KIT V559D; binding; competition with immobilised ligand; 1 µM).
For N[C@H]1CCN(c2nccc(-c3cnn4ncccc34)n2)C1, the remaining binding was 64% (KIT D816H; binding; 1 µM).
With O=C(NCC1CCOCC1)c1n[nH]cc1NC(=O)c1c(F)cccc1F the remaining binding was 100% (KIT T670I/V559D; binding; competition with immobilised ligand; 1 µM).
For COc1ccnn2ncc(-c3ccnc(N(C)C)n3)c12, the remaining binding was 85% (KIT A829P; binding; 1 µM).
C[C@@H]1CN(c2cc(-c3n[nH]c4ccc(OC5(C)CC5)cc34)ncn2)C[C@H](C)O1 gave a remaining binding of 100% (KIT V559D; cell-free assay; competition with immobilised ligand; 0.1 µM).
For CCN1CCN(Cc2ccc(C(=O)Nc3ccc(C)c(Oc4ccc5c(c4)CC(=O)N5)c3)cc2C(F)(F)F)CC1, the remaining binding was 2.9% (KIT L576P; binding; competition with immobilised ligand; 1 µM).
For Nc1ncc2c(n1)-c1c([nH]c3ccc(C#CC4CC4)cc13)CCCC2, the remaining binding was 89% (KIT D816H; binding; competition with immobilised ligand; 1 µM).
C[C@@]1(Cc2ccc(C#N)cc2)C(=O)N(c2cc(Cl)cc(Cl)c2)c2ncc(C(=O)NC3(c4nc(C5CCC5)no4)CC3)n21 has a remaining binding of 100% (KIT D816V; cell-free assay; competition with immobilised ligand; 1 µM).
For O=C(NCCCN1CCOCC1)c1ccc(Nc2nccc(-c3cc4ccccc4s3)n2)cc1, the remaining binding was 16% (KIT D816V; binding; competition with immobilised ligand; 1 µM).
The remaining binding of CN(C)c1ncc(F)c(-c2cnn3ncccc23)n1 is reported as 100% (KIT; binding; 1 µM).
FC(F)(F)c1ccc2c(c1)nc(-c1cccnc1)n2C1CC1 has a remaining binding of 100% (KIT V559D; cell-free assay; competition with immobilised ligand; 1 µM).
